High-throughput results: PubChem, SRMLSC
PTEN del growth = PTEN-deleted cell growth suppression; actives 1.2% (n = 140,000); viability, % at 10 µM; HCT116 PTEN-null viability, CellTiter-Glo, 60 h; hits give low values; AID 827;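 active = viability at or below a set limit, 4 SD under the median of all tested compounds, cut at about 3.7% in these data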;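 also: PTEN knockout HCT116 line with beta catenin targeted HCT116 as companion control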
HUVEC prolif 384 = inhibitors of human endothelial cell proliferation | viability, % at 10 µM (by protocol) | actives 1.1% (n = 86,000) | HUVEC proliferation, CellTiter-Glo luminescence, 72 h; hits give low values | AID 648;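 active = viability at or below 30%; inactive = viability above 30%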
H69AR growth 86K = growth inhibitors of human H69AR lung tumor cells. H69AR lung tumor viability, ATP luminescence, 72 h; hits give low values. viability, % at 10 µM. actives 6% (n = 85,000);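 active = viability at or below 40%; inactive = viability above 40%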;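 also: multidrug resistant small cell line overexpressing MRP-1 efflux transporter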
HCT116 bCat-KO = beta-catenin-lacking colon tumor cell growth suppression; viability, % at 10 µM; HCT116 beta-catenin knockout viability, CellTiter-Glo, 60 h; hits give low values; actives 1.5% (n = 140,000);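 active = viability at or under a set limit, the compound median less 4 SD, cut at about 6% in these data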
Fibroblast inh = blocks proliferation of human lung fibroblasts; LL 47 human lung fibroblast viability, ATP luminescence; hits give low values; actives 1.1% (n = 85,000); AID 719; viability, % at 10 µM;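 active = viability at or below 50% in the single dose screen; inactive = viability above 50%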;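 also: compound exposure lasted 72 h before the ATP readout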
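material = human LL 47 lung fibroblast cells | dosing = compounds added from tenfold dosing solution, 0.1% DMSO final | timing = overnight cell rest, 72 h compound treatment at 37 °C | measured by = CellTiter-Glo luminescence measuring cellular ATP | evaluation = % viability versus median cells-only luminescence | control set = cell-only wells, no compound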
Of the large screens only hits and unclear results are named; the others gave an inactive call. Only a selection was taken, and hits are over-represented in it overall.

c1ccc(-c2nnnc3ccccc23)cc1	none (no result: HUVEC prolif 384, H69AR growth 86K, Fibroblast inh)
COc1ccc(-c2ccc(-c3noc(-c4ccccc4OC)n3)c(OC)n2)cc1	H69AR growth 86K 33.9
CC(C)(C)/C(O)=C(/C#N)c1nc2ccccc2[nH]1	none
COc1cc2cc(Oc3ccc4ccc(=O)oc4c3)c(=O)oc2cc1O	none (no result: HUVEC prolif 384, H69AR growth 86K, Fibroblast inh)
Cn1cc(C(=O)N/N=C/C(Br)=C/c2ccccc2)ccc1=O	PTEN del growth 3.3, HCT116 bCat-KO 3.6 (no result: HUVEC prolif 384, H69AR growth 86K, Fibroblast inh)
Cc1ccccc1NCC(=O)N/N=C/C(Br)=C/c1ccccc1	H69AR growth 86K 11
CCCNC(=O)CN(c1cccc(F)c1)S(C)(=O)=O	none (no result: HUVEC prolif 384, H69AR growth 86K, Fibroblast inh)
CCCc1ccc(OCc2nc(-c3ccc(NC(=O)c4ccco4)cc3)no2)cc1	H69AR growth 86K 9.2
C=CC(C)(C)c1cc2cc3ccoc3cc2oc1=O	none (no result: HUVEC prolif 384, H69AR growth 86K, Fibroblast inh)
Clc1cccc(-c2ccc(/C=N/n3cnnc3)o2)c1Cl	HUVEC prolif 384 9.8
O=C(NC1CCCC1)c1ccc(S(=O)(=O)N2CCOCC2)cc1	none
O=C(c1ccc(F)cc1)C(CN1CCOCC1)c1ccccc1 (configuration not stated)	PTEN del growth 1.6, HCT116 bCat-KO 1.6, Fibroblast inh 25
Cc1cc(Oc2nc3c(C)cccn3c(=O)c2/C=C(\C#N)S(=O)(=O)c2ccc(Cl)cc2)ccc1Cl	PTEN del growth 1.4, HCT116 bCat-KO 3.9 (no result: HUVEC prolif 384, H69AR growth 86K, Fibroblast inh)
OC(CNCCC1C=Nc2ccccc21)Cn1c2ccc(Cl)cc2c2cc(Cl)ccc21 (configuration not stated)	PTEN del growth 1.5, HCT116 bCat-KO 1.2 (no result: HUVEC prolif 384, H69AR growth 86K, Fibroblast inh)
Cc1nc(N2CCOCC2)nc(OCCN2CCOCC2)c1[N+](=O)[O-]	none (no result: HUVEC prolif 384, H69AR growth 86K, Fibroblast inh)
COc1ccc(-c2nc(Cn3c(SCc4ccccc4F)nc4ccncc43)c(C)o2)cc1	H69AR growth 86K 14, Fibroblast inh 40
CC1CCc2c(sc3ncn4c(SCC(=O)NCc5ccco5)nnc4c23)C1 (configuration not stated)	H69AR growth 86K 10
CC(=O)Nc1ccc(S(=O)(=O)Nc2nc3ccccc3nc2Nc2ccc3ccccc3c2)cc1	none (no result: HUVEC prolif 384, H69AR growth 86K, Fibroblast inh)
CN(C)CCCN1c2ccccc2Sc2ccc(C(F)(F)F)cc21	H69AR growth 86K 1.5, Fibroblast inh 41
O=C(NCC1CCN(c2ccc(S(=O)(=O)N3CCOCC3)cc2)CC1)c1ccc(Cl)cc1	H69AR growth 86K 35.3
CCCCC(=O)Nc1cc(C(=O)NCCc2ccccc2)ccc1Cl	none (no result: HUVEC prolif 384, H69AR growth 86K, Fibroblast inh)
O=C(CCSc1nnc(-c2ccncc2)o1)Nc1ccccc1	none
O=C(NCCCn1ccnc1)C(Cc1ccccc1)N1C(=O)c2ccccc2C1=O (configuration not stated)	none
CC1=C(C(=O)OC(C)C)C(c2cccc([N+](=O)[O-])c2)n2c(cc(=O)[nH]c2=S)N1 (configuration not stated)	none (no result: HUVEC prolif 384, H69AR growth 86K, Fibroblast inh)
Cn1nc(CC(=O)Nc2ccc(N3CCN(C(=O)OC(C)(C)C)CC3)cc2)c2ccccc2c1=O	PTEN del growth 1.1, H69AR growth 86K 37, HCT116 bCat-KO 1.2
Cc1nc(NC(=O)/C=C/c2ccccc2)n[nH]1	none (no result: HUVEC prolif 384, H69AR growth 86K, Fibroblast inh)
CN(C)S(=O)(=O)c1ccc(/C(O)=C2/C(=O)C(=O)N(CCN3CCCCC3)C2c2cccnc2)cc1 (configuration not stated)	none (no result: PTEN del growth, HCT116 bCat-KO)
Cc1sc(NC(=S)NC(=O)C2CCCCC2)c(C(N)=O)c1C	none (no result: HUVEC prolif 384, H69AR growth 86K, Fibroblast inh)
O=C(O)c1cccc2cccnc12	none
COc1cc(S(=O)(=O)N2CCN=C2c2ccccc2)ccc1F	H69AR growth 86K 23
Cc1ccc(-n2c(=O)[nH]c3cc(C(=O)NC4CCN(Cc5ccccc5)CC4)ccc3c2=O)cc1	none (no result: HUVEC prolif 384, H69AR growth 86K, Fibroblast inh)
Cc1c(C#N)c2ccccc2n1CC(=O)N1CCCc2ccccc21	H69AR growth 86K 32
COc1ccccc1C(=O)NNC1=C(C(=O)C(F)(F)F)CCC1	none (no result: HUVEC prolif 384, H69AR growth 86K, Fibroblast inh)
Cc1nn(C(C)C(=O)N2CCOCC2)c(C)c1[N+](=O)[O-] (configuration not stated)	none (no result: HUVEC prolif 384, H69AR growth 86K, Fibroblast inh)
COc1cccc(OC)c1/C(O)=C(\C#N)c1nc2ccccc2[nH]1	H69AR growth 86K 26.5
COc1ccc(-c2cn3cccnc3n2)cc1F	none (no result: HUVEC prolif 384, H69AR growth 86K, Fibroblast inh)
CN(C)CCCNC(=O)/C(=C\c1ccc(-c2ccc(Br)cc2)o1)NC(=O)c1ccccc1	PTEN del growth 1.8, HCT116 bCat-KO 1.8 (no result: HUVEC prolif 384, H69AR growth 86K, Fibroblast inh)
CC(C)(C)NC(=O)Cn1c(-c2nonc2N)nc2ccccc21	none
COC(=O)c1sc(NC(=O)CSc2nc3cccnc3n2C2CCCCC2)nc1C	H69AR growth 86K 20
CCc1cccc(CC)c1NC(=S)NCCc1c(C)[nH]c2ccc(C)cc12	PTEN del growth 2.6 (no result: HUVEC prolif 384, H69AR growth 86K, Fibroblast inh)
O=C(O)c1cccc(NC(=O)c2cccc(S(=O)(=O)N3CCCCC3)c2)c1	none
N#C/C(C(=O)NCc1ccccc1)=C1/N=C(NC(=O)c2cccs2)c2ccccc21	none (no result: HUVEC prolif 384, H69AR growth 86K, Fibroblast inh)
CCSC1=NC2(CCCCC2)Nc2sc3c(c21)CCCC3	H69AR growth 86K 2.2
COCCCN(C(C)=O)c1nc(-c2ccc(OC)cc2)cs1	H69AR growth 86K 15.3
COc1ccc(C2(CNC(=O)c3ccc(OCC(C)C)cc3)CCOCC2)cc1	none (no result: HUVEC prolif 384, H69AR growth 86K, Fibroblast inh)
COc1ccc(CNc2nc(SCc3cc(=O)n4cc(Cl)ccc4n3)nc3ccccc23)cc1	none (no result: HUVEC prolif 384, H69AR growth 86K, Fibroblast inh)
CCN(CC)S(=O)(=O)c1ccc(-c2nnc(SCc3nnc(-c4ccc(C)cc4)o3)o2)cc1	H69AR growth 86K 3.3
O=C(NNC(=O)c1ccccc1Br)c1ccc(SCC2CCCO2)c([N+](=O)[O-])c1 (configuration not stated)	none
N#Cc1c(NC(=O)CSc2ccccn2)oc(-c2ccccc2)c1-c1ccccc1	none
O=C(c1ccc2snnc2c1)N1CCCCC1	none
Cc1cc(C)cc(NS(=O)(=O)c2ccc3c(c2)c(=O)n(C)c(=O)n3C)c1	Fibroblast inh 34
Cc1cc(F)ccc1S(=O)(=O)Nc1ccccc1C(=O)Nc1ncn[nH]1	none
Cc1ccc(NC(=O)CSc2nnc(Cn3c(=O)sc4ccccc43)n2C)cc1	none
Cc1oc(-c2ccc(Cl)cc2)nc1CN1CCC(C(=O)N2CCN(c3ccccn3)CC2)CC1	none (no result: PTEN del growth, HCT116 bCat-KO)
CC(C)(C)NS(=O)(=O)c1ccc(NC(=O)C(Sc2ccccc2)c2ccccc2)cc1 (configuration not stated)	PTEN del growth 1.6, HCT116 bCat-KO 1.6 (no result: HUVEC prolif 384, H69AR growth 86K, Fibroblast inh)
COC(=O)C1(C(=O)OC)NOC2C(=O)N(c3ccccc3)C(=O)C21 (configuration not stated)	none (no result: HUVEC prolif 384, H69AR growth 86K, Fibroblast inh)
COC(=O)CSc1nc(N)c2c3c(sc2n1)C(c1ccccc1)SC(c1ccccc1)C3 (configuration not stated)	PTEN del growth 0.7, HCT116 bCat-KO 1.1 (no result: HUVEC prolif 384, H69AR growth 86K, Fibroblast inh)
COc1ccc(N2CCN(c3oc(Cc4ccccc4)nc3C#N)CC2)cc1	H69AR growth 86K 35.4
CCCn1c(C)cc(=O)c2cc(NC(=O)c3cnccn3)ccc21	H69AR growth 86K 7.2
COc1ccc2c(c1)[nH]c(=O)c1sc3ccccc3c12	HCT116 bCat-KO 5.1 (no result: HUVEC prolif 384, H69AR growth 86K, Fibroblast inh)
Cc1c(C(=O)OCC(=O)Nc2ccc3c(c2)OCO3)cccc1[N+](=O)[O-]	none (no result: HUVEC prolif 384, H69AR growth 86K, Fibroblast inh)
CC1CCCC(NC(=O)COC(=O)CN2C(=O)C3CCCCC3C2=O)C1C (configuration not stated)	none (no result: HUVEC prolif 384, H69AR growth 86K, Fibroblast inh)
O=C(COC(=O)c1ccc(CO)cc1)NCc1cccs1	none (no result: HUVEC prolif 384, H69AR growth 86K, Fibroblast inh)
Cc1ccccc1OCC(=O)N1N=C(c2cccnc2)CC1(O)C(F)(F)F (configuration not stated)	none (no result: HUVEC prolif 384, H69AR growth 86K, Fibroblast inh)
COc1cccc(-c2nc(-c3ccc(NC(=O)Cc4ccccc4OC)cc3)no2)c1	none
